Assay results reported in ChEMBL document CHEMBL1914423, “New imidazo[2,1-b]thiazole derivatives: synthesis, in vitro anticancer evaluation, and in silico studies” (Eur J Med Chem, 2011).

Key:
Format in all cases: functional
CCRF-CEM = experiment: Anticancer activity against human CCRF-CEM cells assessed as cell growth at 10^-5 M after 48 hrs by SRB assay; conditions: read-out: Activity
Procedure, shortened: (§1)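 NCI-60 single-dose screen at one concentration. Cells grown in RPMI 1640 with 5% FBS and 2 mM L-glutamine, plated at 5000–40,000 cells/well, and pre-incubated 24 h at 37 °C in 5% CO2 before DMSO-dissolved drug was added. Cells fixed with TCA, SRB-stained, absorbance read at 515 nm. Percent growth calculated against time-zero and untreated control plates.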

MOLT-4 = experiment: Anticancer activity against human MOLT4 cells assessed as cell growth at 10^-5 M after 48 hrs by SRB assay; conditions: MOLT-4, 48 h, read-out: Activity
SR = experiment: Anticancer activity against human SR cells assessed as cell growth at 10^-5 M after 48 hrs by SRB assay; conditions: read-out: Activity
Procedure, shortened: (§2)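 NCI-60 single-dose screen: cells in RPMI 1640 with 5% FBS and 2 mM L-glutamine, plated at 5000–40,000 cells/well by doubling time, and preincubated 24 h at 37 °C. Compound given at one concentration from DMSO stock. Cells TCA-fixed and SRB-stained, absorbance at 515 nm. Percent growth relative to time-zero and untreated controls; inhibition % = 100 − growth %.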

EKVX = experiment: Anticancer activity against human EKVX cells assessed as cell growth at 10^-5 M after 48 hrs by SRB assay; conditions: read-out: Activity; procedure, shortened: as §1
HOP-62 = experiment: Anticancer activity against human HOP62 cells assessed as cell growth at 10^-5 M after 48 hrs by SRB assay; conditions: HOP-62, 48 h, read-out: Activity; procedure, shortened: as §1
HOP-92 = experiment: Anticancer activity against human HOP92 cells assessed as cell growth at 10^-5 M after 48 hrs by SRB assay; conditions: HOP-92, 48 h, read-out: Activity; procedure, shortened: as §1
NCI-H23 = experiment: Anticancer activity against human NCI-H23 cells assessed as cell growth at 10^-5 M after 48 hrs by SRB assay; conditions: NCI-H23, 48 h, read-out: Activity
NCI-H322M = experiment: Anticancer activity against human NCI-H322M cells assessed as cell growth at 10^-5 M after 48 hrs by SRB assay; conditions: read-out: Activity
NCI-H460 = experiment: Anticancer activity against human NCI-H460 cells assessed as cell growth at 10^-5 M after 48 hrs by SRB assay; conditions: NCI-H460, 48 h, read-out: Activity
COLO 205 = experiment: Anticancer activity against human COLO205 cells assessed as cell growth at 10^-5 M after 48 hrs by SRB assay; conditions: COLO 205, 48 h, read-out: Activity; procedure, shortened: as §1
HCC 2998 = experiment: Anticancer activity against human HCC2998 cells assessed as cell growth at 10^-5 M after 48 hrs by SRB assay; conditions: HCC 2998, 48 h, read-out: Activity; procedure, shortened: as §1
HCT-116 = experiment: Anticancer activity against human HCT116 cells assessed as cell growth at 10^-5 M after 48 hrs by SRB assay; conditions: HCT-116, 48 h, read-out: Activity; procedure, shortened: as §1
SW-620 = experiment: Anticancer activity against human SW620 cells assessed as cell growth at 10^-5 M after 48 hrs by SRB assay; conditions: SW-620, 48 h, read-out: Activity; procedure, shortened: as §2
SF-268 = experiment: Anticancer activity against human SF268 cells assessed as cell growth at 10^-5 M after 48 hrs by SRB assay; conditions: SF-268, 48 h, read-out: Activity
U-251 = experiment: Anticancer activity against human U251 cells assessed as cell growth at 10^-5 M after 48 hrs by SRB assay; conditions: U-251, 48 h, read-out: Activity; procedure, shortened: as §2
LOX IMVI = experiment: Anticancer activity against human LOXIMVI cells assessed as cell growth at 10^-5 M after 48 hrs by SRB assay; conditions: read-out: Activity; procedure, shortened: as §1
Malme-3M = experiment: Anticancer activity against human MALME-3M cells assessed as cell growth at 10^-5 M after 48 hrs by SRB assay; conditions: read-out: Activity; procedure, shortened: as §1
M14 = experiment: Anticancer activity against human M14 cells assessed as cell growth at 10^-5 M after 48 hrs by SRB assay; conditions: M14, 48 h, read-out: Activity; procedure, shortened: as §1
SK-MEL-2 = experiment: Anticancer activity against human SK-MEL-2 cells assessed as cell growth at 10^-5 M after 48 hrs by SRB assay; conditions: SK-MEL-2, 48 h, read-out: Activity
SK-MEL-5 = experiment: Anticancer activity against human SK-MEL-5 cells assessed as cell growth at 10^-5 M after 48 hrs by SRB assay; conditions: SK-MEL-5, 48 h, read-out: Activity
UACC-257 = experiment: Anticancer activity against human UACC257 cells assessed as cell growth at 10^-5 M after 48 hrs by SRB assay; conditions: UACC-257, 48 h, read-out: Activity; procedure, shortened: as §2
UACC-62 = experiment: Anticancer activity against human UACC62 cells assessed as cell growth at 10^-5 M after 48 hrs by SRB assay; conditions: UACC-62, 48 h, read-out: Activity; procedure, shortened: as §2
OVCAR-4 = experiment: Anticancer activity against human OVCAR4 cells assessed as cell growth at 10^-5 M after 48 hrs by SRB assay; conditions: OVCAR-4, 48 h, read-out: Activity
OVCAR-5 = experiment: Anticancer activity against human OVCAR5 cells assessed as cell growth at 10^-5 M after 48 hrs by SRB assay; conditions: OVCAR-5, 48 h, read-out: Activity
OVCAR-8 = experiment: Anticancer activity against human OVCAR8 cells assessed as cell growth at 10^-5 M after 48 hrs by SRB assay; conditions: OVCAR-8, 48 h, read-out: Activity
NCI/ADR-RES = experiment: Anticancer activity against human NCI/ADR-RES cells assessed as cell growth at 10^-5 M after 48 hrs by SRB assay; conditions: read-out: Activity
SK-OV-3 = experiment: Anticancer activity against human SKOV3 cells assessed as cell growth at 10^-5 M after 48 hrs by SRB assay; conditions: SK-OV-3, 48 h, read-out: Activity
A498 = experiment: Anticancer activity against human A498 cells assessed as cell growth at 10^-5 M after 48 hrs by SRB assay; conditions: A498, 48 h, read-out: Activity; procedure, shortened: as §1
SN12C = experiment: Anticancer activity against human SN12C cells assessed as cell growth at 10^-5 M after 48 hrs by SRB assay; conditions: read-out: Activity
UO-31 = experiment: Anticancer activity against human UO31 cells assessed as cell growth at 10^-5 M after 48 hrs by SRB assay; conditions: UO-31, 48 h, read-out: Activity; procedure, shortened: as §2
PC-3 = experiment: Anticancer activity against human PC3 cells assessed as cell growth at 10^-5 M after 48 hrs by SRB assay; conditions: PC-3, 48 h, read-out: Activity
MDA-MB-231 = experiment: Anticancer activity against human MDA-MB-231 cells assessed as cell growth at 10^-5 M after 48 hrs by SRB assay; conditions: MDA-MB-231, 48 h, read-out: Activity; procedure, shortened: as §1
BT-549 = experiment: Anticancer activity against human BT549 cells assessed as cell growth at 10^-5 M after 48 hrs by SRB assay; conditions: BT-549, 48 h, read-out: Activity; procedure, shortened: as §1

SMILES | growth at 10 µM (CCRF-CEM) [%] | growth at 10 µM (MOLT-4) [%] | growth at 10 µM (SR) [%] | growth at 10 µM (EKVX) [%] | growth at 10 µM (HOP-62) [%] | growth at 10 µM (HOP-92) [%] | growth at 10 µM (NCI-H23) [%] | growth at 10 µM (NCI-H322M) [%] | growth at 10 µM (NCI-H460) [%] | growth at 10 µM (COLO 205) [%] | growth at 10 µM (HCC 2998) [%] | growth at 10 µM (HCT-116) [%] | growth at 10 µM (SW-620) [%] | growth at 10 µM (SF-268) [%] | growth at 10 µM (U-251) [%] | growth at 10 µM (LOX IMVI) [%] | growth at 10 µM (Malme-3M) [%] | growth at 10 µM (M14) [%] | growth at 10 µM (SK-MEL-2) [%] | growth at 10 µM (SK-MEL-5) [%] | also measured
COc1cccc(-c2nc3sccn3c2-c2ccnc(NCCNC(=O)Nc3ccccc3)n2)c1 | 44.4 | 74.9 | 93.1 | 113 | 129 | 70.9 | 111 | 108 | 115 | 100 | 113 | 52.9 | 77.3 | 103 | 108 | 102 | 112 | 99.1 | 99.9 | 81.9 | growth at 10 µM (UACC-257): 119%; growth at 10 µM (UACC-62): 86%; growth at 10 µM (OVCAR-4): 106%; growth at 10 µM (OVCAR-5): 126%; growth at 10 µM (OVCAR-8): 74.7%; growth at 10 µM (NCI/ADR-RES): 96.1%; growth at 10 µM (SK-OV-3): 99%; growth at 10 µM (A498): 103%; growth at 10 µM (SN12C): 65.6%; growth at 10 µM (UO-31): 76.1%; growth at 10 µM (PC-3): 84.2%; growth at 10 µM (MDA-MB-231): 103%; growth at 10 µM (BT-549): 96%
COc1cccc(-c2nc3sccn3c2-c2ccnc(NCCNC(=O)Nc3cccc(C(F)(F)F)c3)n2)c1 | 27 | 36.7 | 38.5 | 61.5 | 98.9 | 92.4 | 83.8 | 81.3 | 45.1 | 57.6 | 40.8 | 44.6 | 88.9 | 62.3 | 58.1 | 44.3 | 85.1 | 39.2 | 61.9 | 51.5 | growth at 10 µM (UACC-257): 69.5%; growth at 10 µM (UACC-62): 50.5%; growth at 10 µM (OVCAR-4): 91.1%; growth at 10 µM (OVCAR-5): 103%; growth at 10 µM (OVCAR-8): 21.3%; growth at 10 µM (NCI/ADR-RES): 27.2%; growth at 10 µM (SK-OV-3): 78.6%; growth at 10 µM (A498): 61.6%; growth at 10 µM (SN12C): 68.8%; growth at 10 µM (UO-31): 39.7%; growth at 10 µM (PC-3): 32.9%; growth at 10 µM (MDA-MB-231): 43.6%; growth at 10 µM (BT-549): 71.9%
O=C(NCCNc1nccc(-c2c(-c3cccc(O)c3)nc3sccn23)n1)Nc1ccccc1 | 46 | 65.5 | 90.1 | 118 | 150 | 90.2 | 114 | 113 | 102 | 69.3 | 94.7 | 67.5 | 63.3 | 79.8 | 108 | 79.6 | 36.1 | 24 | 97.5 | 69.3 | growth at 10 µM (UACC-257): 46.2%; growth at 10 µM (UACC-62): 24.6%; growth at 10 µM (OVCAR-4): 123%; growth at 10 µM (OVCAR-5): 114%; growth at 10 µM (OVCAR-8): 68.1%; growth at 10 µM (NCI/ADR-RES): 101%; growth at 10 µM (SK-OV-3): 92.3%; growth at 10 µM (A498): 99.7%; growth at 10 µM (SN12C): 64.3%; growth at 10 µM (UO-31): 86.6%; growth at 10 µM (PC-3): 86.6%; growth at 10 µM (MDA-MB-231): 85.9%; growth at 10 µM (BT-549): 96.2%
O=C(NCCNc1nccc(-c2c(-c3cccc(O)c3)nc3sccn23)n1)Nc1cccc(C(F)(F)F)c1 | 23.1 | 59.8 | 59.2 | 91.2 | 83.5 | 54.5 | 96.2 | 76.8 | 80.1 | 53.2 | 23 | 56.8 | 30.3 | 26.2 | 81.6 | 64.5 | 23.6 | -21.7 | 54.4 | 53.5 | growth at 10 µM (UACC-257): 25.3%; growth at 10 µM (UACC-62): 29.4%; growth at 10 µM (OVCAR-4): 110%; growth at 10 µM (OVCAR-5): 117%; growth at 10 µM (OVCAR-8): 41.1%; growth at 10 µM (NCI/ADR-RES): 108%; growth at 10 µM (SK-OV-3): 85%; growth at 10 µM (A498): 111%; growth at 10 µM (SN12C): 70.7%; growth at 10 µM (UO-31): 75.2%; growth at 10 µM (PC-3): 26.7%; growth at 10 µM (MDA-MB-231): 37.7%; growth at 10 µM (BT-549): 41.1%
